Assay results: ChEMBL document CHEMBL1255258, “Aminoglycosides affect intracellular Salmonella enterica serovars typhimurium and virchow” (Antimicrob Agents Chemother, 2008)
Converted amounts (≈) assume the structure as drawn. The source made the active and inactive calls. The calls are words filed in the database; no cut-off is given here.

Experiments:
Salmonella typhimurium [1] = experiment: Reduction in light emission by Salmonella enterica serovars Typhimurium ATCC 14028 at <= 30 ug/ml; assay type: functional, organism-based; conditions: Salmonella enterica subsp. enterica serovar Typhimurium
Salmonella typhimurium [2] = experiment: Reduction in light emission by Salmonella enterica serovars Typhimurium ATCC 14028 at > 30 ug/ml after 40 mins; assay type: functional, organism-based; conditions: Salmonella enterica subsp. enterica serovar Typhimurium
Salmonella [3] = experiment: Antibacterial activity against Salmonella infected in mouse Nramp1 deficient RAW 264.7 cells assessed as log reduction in viable count at 100 ug/ml; assay type: functional, organism-based
Salmonella typhimurium [4] = experiment: Reduction in light emission by Salmonella enterica serovars Typhimurium ATCC 14028 after 5 mins; assay type: functional, organism-based; conditions: Salmonella enterica subsp. enterica serovar Typhimurium
Salmonella typhimurium [5] = experiment: Antibacterial activity against Salmonella enterica serovars Typhimurium ATCC 14028 infected in mouse J774A.1 macrophage assessed as log reduction in viable counts at 150 ug/ml after 1hr; assay type: functional, organism-based; conditions: Salmonella enterica subsp. enterica serovar Typhimurium
Outline: (§1)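 J774 macrophages were seeded overnight at 37°C in 5% CO2, then switched to antibiotic-free RPMI. They were infected at 100:1 with Salmonella grown in RPMI to OD600 about 1. Extracellular bacteria were removed with 5 μg ml−1 polymyxin B for 10 min. Aminoglycoside was given for 1 h. Cells were lysed in 1% Triton X-100 buffer, and 1:10 serial dilutions were plated on LB agar.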

Salmonella typhimurium [6] = experiment: Reduction in light emission by Salmonella enterica serovars Typhimurium ATCC 14028 infected in mouse J774A.1 cells at 50 ug/ml within 5 mins; assay type: functional, organism-based; conditions: Salmonella enterica subsp. enterica serovar Typhimurium
Outline: (§2)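 Salmonella carrying pChν1 infected J774 macrophages (100:1, polymyxin B wash). Cells were held in antibiotic-free RPMI for 10 min at 37°C. Homoserine lactone 500 ng ml−1 was added, and 20 min later aminoglycoside at 15, 50, 100 or 150 μg ml−1. Luminescence was read every 5 min to 40 or 60 min, as % of untreated wells. Triplicate wells, at least three experiments.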

Salmonella typhimurium [7] = experiment: Antibacterial activity against Salmonella enterica serovars Typhimurium ATCC 14028 at pH 5.7 by broth dilution method; assay type: functional
Outline: (§3)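 Broth dilution MIC. Overnight cultures were diluted 1:100 in LB broth buffered with phosphate to pH 7 or 5.7, giving a final inoculum of ~10^6 CFU ml−1. Antibiotic range was 0 to 500 μg ml−1. Absorbance at 600 nm was read after 24 h at 37°C with shaking; mean of three experiments.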

Salmonella typhimurium [8] = experiment: Antibacterial activity against Salmonella enterica serovars Typhimurium ATCC 14028 at pH 7.0 by broth dilution method; assay type: functional
Outline: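 Broth dilution MIC in LB broth buffered with phosphate to pH 7. Overnight culture was diluted 1:100 to about 10^6 CFU ml−1 final, with antibiotic at 0 to 500 μg ml−1. A600 was read after 24 h at 37°C with shaking.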

[9] = test system: Salmonella enterica subsp. enterica serovar Virchow; experiment: Reduction in light emission by Salmonella enterica serovars virchow isolate 101591 at < 50 ug/ml; assay type: functional
[10] = test system: Salmonella enterica subsp. enterica serovar Virchow; experiment: Reduction in light emission by Salmonella enterica serovars virchow isolate 101591 at >= 50 ug/ml after 40 mins; assay type: functional
[11] = test system: Salmonella enterica subsp. enterica serovar Virchow; experiment: (§4) Antibacterial activity against Salmonella enterica serovars virchow isolate 101591 at pH 5.7 by broth dilution method; assay type: functional; outline: as §3
[12] = test system: Salmonella enterica subsp. enterica serovar Virchow; experiment: Antibacterial activity against Salmonella enterica serovars virchow isolate 101591 infected in mouse J774A.1 cells at 50 ug/ml after 1hr; assay type: functional, cell-based; outline: as §1
Salmonella typhimurium [13] = experiment: Reduction in light emission by Salmonella enterica serovars Typhimurium ATCC 14028 infected in mouse J774A.1 cells at 15 ug/ml after 30 mins; assay type: functional, organism-based; conditions: Salmonella enterica subsp. enterica serovar Typhimurium; outline: as §2
Salmonella typhimurium [14] = experiment: Reduction in light emission by Salmonella enterica serovars Typhimurium ATCC 14028 infected in mouse Nramp deficient RAW 264.7 cells at 100 ug/ml; assay type: functional, organism-based; set-up: scale not given: the % may be the effect or the level left; conditions: Salmonella enterica subsp. enterica serovar Typhimurium
Outline: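 RAW 264.7 macrophages, Nramp1+ (R37) or Nramp1-null (R21), were infected with serovar Typhimurium carrying pChν1. Homoserine lactone was 500 ng ml−1. Gentamicin 100 μg ml−1 was added 0.5 to 3 h after infection. Luminescence was read every 5 min, as a ratio to untreated control in the same cell line. Triplicate, at least three trials.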

[15] = test system: Salmonella enterica subsp. enterica serovar Virchow; experiment: Antibacterial activity against Salmonella enterica serovars virchow isolate 101591 infected in mouse J774A.1 macrophage assessed as log reduction in viable counts at 150 ug/ml after 1hr; assay type: functional; outline: as §1
Salmonella typhimurium [16] = experiment: Reduction in light emission by Salmonella enterica serovars Typhimurium ATCC 14028 infected in mouse J774A.1 cells at 50 ug/ml after 30 mins; assay type: functional, organism-based; conditions: Salmonella enterica subsp. enterica serovar Typhimurium; outline: as §2
Salmonella typhimurium [17] = experiment: Antibacterial activity against Salmonella enterica serovars Typhimurium ATCC 14028 assessed as log reduction in viable counts at 150 ug/ml after 1hr; assay type: functional, organism-based; conditions: Salmonella enterica subsp. enterica serovar Typhimurium
Salmonella [18] = experiment: Antibacterial activity against Salmonella infected in mouse RAW 264.7 cells expressing Nramp1 assessed as log reduction in viable count at 100 ug/ml; assay type: functional, organism-based
Salmonella typhimurium [19] = experiment: Reduction in light emission by Salmonella enterica serovars Typhimurium ATCC 14028 infected in mouse J774A.1 cells at 50 ug/ml after 40 mins; assay type: functional, organism-based; conditions: Salmonella enterica subsp. enterica serovar Typhimurium; outline: as §2
[20] = test system: Salmonella enterica subsp. enterica serovar Virchow; experiment: Reduction in light emission by Salmonella enterica serovars virchow isolate 101591 after 5mins; assay type: functional
Salmonella typhimurium [21] = experiment: Reduction in light emission by Salmonella enterica serovars Typhimurium ATCC 14028 infected in mouse J774A.1 cells at 15 ug/ml after 40 mins; assay type: functional, organism-based; set-up: scale not given: the % may be the effect or the level left; conditions: Salmonella enterica subsp. enterica serovar Typhimurium; outline: as §2
[22] = test system: Salmonella enterica subsp. enterica serovar Virchow; experiment: (§5) Antibacterial activity against Salmonella enterica serovars virchow isolate 101591 at pH 7.0 by broth dilution method; assay type: functional; outline: as §3
[23] = test system: Salmonella enterica subsp. enterica serovar Virchow; experiment: Antibacterial activity against Salmonella enterica serovars virchow isolate 101591 assessed as log reduction in viable counts at 150 ug/ml after 1hr; assay type: functional
Salmonella typhimurium [24] = experiment: Antibacterial activity against Salmonella enterica serovars Typhimurium ATCC 14028 infected in mouse J774A.1 cells at 50 ug/ml after 1hr; assay type: functional, organism-based; conditions: Salmonella enterica subsp. enterica serovar Typhimurium; outline: as §1
Salmonella typhimurium [25] = experiment: Antibacterial activity against Salmonella enterica serovars Typhimurium ATCC 14028 at pH 7.0 by bioluminescence assay; assay type: functional, organism-based, Salmonella enterica subsp. enterica serovar Typhimurium
Outline: (§6)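 Overnight cultures carrying the pChν1 lux plasmid were diluted 1:100 in LB broth with 30 μg ml−1 chloramphenicol, adjusted to pH 7 or 5.7. Final titer was ~10^6 CFU ml−1, with antibiotic at 0 to 500 μg ml−1. After 1 h at 30°C, homoserine-lactone (100 ng ml−1) was added to induce light. EC50 was the concentration halving light emission at 60 min; mean of three experiments.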

[26] = test system: Salmonella enterica subsp. enterica serovar Virchow; experiment: Reduction in light emission by Salmonella enterica serovars virchow isolate 101591 infected in mouse J774A.1 cells after 5 mins; assay type: functional, cell-based; outline: as §2
[27] = as §4; assay type: functional, Salmonella enterica subsp. enterica serovar Virchow; outline: as §3
[28] = Antibacterial activity against Salmonella enterica serovars virchow isolate 101591 at pH 5.7 by bioluminescence assay; assay type: functional, Salmonella enterica subsp. enterica serovar Virchow; outline: as §6
[29] = Antibacterial activity against Salmonella enterica serovars virchow isolate 101591 at pH 7.0 by bioluminescence assay; assay type: functional, Salmonella enterica subsp. enterica serovar Virchow; outline: as §6
[30] = as §5; assay type: functional, Salmonella enterica subsp. enterica serovar Virchow; outline: as §3
Salmonella typhimurium [31] = experiment: Antibacterial activity against Salmonella enterica serovars Typhimurium ATCC 14028 at pH 5.7 by bioluminescence assay; assay type: functional, organism-based, Salmonella enterica subsp. enterica serovar Typhimurium; outline: as §6
[32] = Salmonella enterica subsp. enterica serovar Typhimurium
[33] = Salmonella enterica, ATCC 14028, read-out: EC50

| Molecule | Activity (Salmonella typhimurium [5]) | Activity [12] | Activity [15] | Activity (Salmonella typhimurium [17]) | Activity [23] | Activity (Salmonella typhimurium [24]) | EC50 (Salmonella typhimurium [25]; [33]) [µg/mL] | Activity [26] | MIC (Salmonella typhimurium [7]) [µg/mL] | MIC (Salmonella typhimurium [8]) [µg/mL] | MIC [27] [µg/mL] | EC50 [28] [µg/mL] | EC50 [29] [µg/mL] | MIC [30] [µg/mL] | EC50 (Salmonella typhimurium [31]; [33]) [µg/mL] | also measured |
| --- | --- | --- | --- | --- | --- | --- | --- | --- | --- | --- | --- | --- | --- | --- | --- | --- |
| GENTAMICIN [listing 1 of 2 here] | Active | Active | Active | Active | Active | inactive | – | – | – | – | – | – | – | – | – | Activity (Salmonella typhimurium [1]): inactive; Activity (Salmonella typhimurium [2]): Active; FC (Salmonella [3]): 1.6; Activity (Salmonella typhimurium [4]): Active; Activity (Salmonella typhimurium [6]): Active; MIC (Salmonella typhimurium [7]; [32]): 125 µg/mL; MIC (Salmonella typhimurium [8]; [32]): 4 µg/mL; Activity [9]: inactive; Activity [10]: Active; MIC [11]: 125 µg/mL; Activity (Salmonella typhimurium [13]): Active; Activity (Salmonella typhimurium [14]): 80%; Activity (Salmonella typhimurium [16]): Active; FC (Salmonella [18]): 0.4; Activity (Salmonella typhimurium [19]): Active; Activity [20]: Active; Activity (Salmonella typhimurium [21]): 20%; MIC [22]: 8 µg/mL |
| NC[C@H]1O[C@H](O[C@H]2[C@H](O)[C@@H](O[C@H]3O[C@H](CO)[C@@H](O)[C@H](N)[C@H]3O)[C@H](N)C[C@@H]2N)[C@H](N)C[C@@H]1O [TOBRAMYCIN] | Active | Active | Active | Active | Active | inactive | 1 (≈ 2.14 µM) | Active | 125 (≈ 267 µM) | 4 (≈ 8.56 µM) | 250 (≈ 535 µM) | 75 (≈ 160 µM) | 2.5 (≈ 5.35 µM) | 8 (≈ 17.1 µM) | 19 (≈ 40.6 µM) | – |
| NC[C@H]1O[C@H](O[C@H]2[C@H](O)[C@@H](O[C@H]3O[C@H](CO)[C@@H](O)[C@H](N)[C@H]3O)[C@H](N)C[C@@H]2N)[C@H](O)[C@@H](O)[C@@H]1O [KANAMYCIN] | Active | Active | Active | Active | Active | inactive | 3.5 (≈ 7.22 µM) | Active | 250 (≈ 516 µM) | 8 (≈ 16.5 µM) | 250 (≈ 516 µM) | 130 (≈ 268 µM) | 6.5 (≈ 13.4 µM) | 16 (≈ 33 µM) | 29 (≈ 59.9 µM) | – |
| GENTAMICIN [listing 2 of 2 here] | – | – | – | – | – | – | – | – | – | – | – | 85 | 2 | – | – | EC50 (Salmonella typhimurium [25]): 1 µg/mL; EC50 (Salmonella typhimurium [31]): 34 µg/mL |
